Ki data for 29 compounds are collected here from ChEMBL document CHEMBL1139414, “Conformationally constrained analogues of diacylglycerol. 29. Cells sort diacylglycerol-lactone chemical zip codes to produce diverse and selective biological activities” (J Med Chem, 2008).

Usually Ki stands for the dissociation constant of the complex between target and ligand, obtained from inhibition or displacement. A higher Ki goes with a looser hold on the target.

The experiment concerns the target Protein kinase C alpha type (Mus musculus, UniProt P20444). The experiment can be described thus: Displacement of [3H]PDBu form mouse PKCalpha by scintillation counting. The method in brief:
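Partially purified mouse PKCα; competition with [³H]PDBU. ID50 obtained by fitting a sigmoidal competition curve and converted to Ki = ID50/(1+L/Kd). Pure compounds tested at 6–7 concentrations; crude library compounds at a single 1 μM concentration. Triplicates per concentration, at least three experiments; mean ± SEM.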
On the technique in general: Loss of bound radioactivity is the signal in a displacement assay; it reports binding, not function.
On to `CCCCC(CC)C(=O)OCC1(CO)C/C(=C\c2ccc(Cl)c(F)c2)C(=O)O1` (racemic; form 2), for which the Ki is 0.00489 µM.

Compound `CCCCC(CC)C(=O)OCC1(CO)C/C(=C/c2ccccc2)C(=O)O1` (racemic) showed a Ki of 0.035 µM.

`CCCCC(CC)C(=O)OCC1(CO)C/C(=C/c2ccc(-c3ccc(C(F)(F)F)cc3)cc2)C(=O)O1` (racemic) showed a Ki of 0.0274 µM. In the case of `CCCCCC/C=C1/CC(CO)(COC(=O)CCCCCC)OC1=O` (racemic) it was 0.037 µM; in that of `CC(C)(C)C(=O)OCC1(CO)C/C(=C/c2ccc(Cl)cc2)C(=O)O1` (racemic), 0.0294 µM; in that of `CCCC(CCC)C(=O)OCC1(CO)C/C(=C\c2ccc(F)c(Br)c2)C(=O)O1` (racemic; form 1), 0.0081 µM. With `COc1ccc(/C=C2\CC(CO)(COC(=O)c3c(C(C)C)cc(C(C)C)cc3C(C)C)OC2=O)cc1` (racemic; form 2) the figure was 0.197 µM; with `COc1ccc(/C=C2\CC(CO)(COC(=O)c3ccc(OC)cc3)OC2=O)cc1` (racemic; form 1), 0.129 µM; with `Cc1cc(C)c(C(=O)OCC2(CO)C/C(=C/c3ccc([N+](=O)[O-])cc3)C(=O)O2)c(C)c1` (racemic), 0.0375 µM. In the case of `CN(C)c1ccc(/C=C2\CC(CO)(COC(=O)c3ccc([N+](=O)[O-])cc3)OC2=O)cc1` (racemic; form 2) it was 1.23 µM; in that of `CCC(C(=O)OCC1(CO)C/C(=C/c2ccc(C(F)(F)F)cc2)C(=O)O1)c1ccccc1` (racemic), 0.0417 µM. For the compound `CCCC(CCC)C(=O)OCC1(CO)C/C(=C\c2ccc(F)cc2)C(=O)O1` (racemic; form 1), the Ki turned out to be 0.00553 µM. In the case of `O=C1OC(CO)(COC(=O)C2CCCCC2)C/C1=C/c1ccccc1` (racemic) it was 0.108 µM; in that of `CCCC(CCC)C(=O)OCC1(CO)C/C(=C\c2ccc(C(F)(F)F)cc2)C(=O)O1` (racemic; form 1), 0.00296 µM; in that of `CCCC(CCC)C(=O)OCC1(CO)C/C(=C\c2ccc(F)c(Cl)c2)C(=O)O1` (racemic; form 1), 0.00245 µM. In the case of `CC(C)C(=O)OCC1(CO)C/C(=C/c2ccc(Br)cc2)C(=O)O1` (racemic) it was 0.0726 µM. With `CCCCC(CC)C(=O)OCC1(CO)C/C(=C\c2ccc(Cl)c(F)c2)C(=O)O1` (racemic; form 1) the figure was 0.0124 µM; with `CN(C)c1ccc(/C=C2/CC(CO)(COC(=O)c3ccc(C(F)(F)F)cc3)OC2=O)cc1` (racemic), 0.515 µM. `O=C1OC(CO)(COC(=O)c2ccccc2)C/C1=C/c1ccc(C(F)(F)F)cc1` (racemic): the Ki came to 0.0641 µM.

`COc1ccc(/C=C2\CC(CO)(COC(=O)c3ccc(N(C)C)cc3)OC2=O)cc1` (racemic; form 1): the Ki was determined as 0.048 µM.

In turn, `CC(C)(C)CC(=O)OCC1(CO)C/C(=C/c2ccc(-c3ccc(C(F)(F)F)cc3)cc2)C(=O)O1` (racemic) gave a Ki of 0.037 µM. With `CN(C)c1ccc(/C=C2\CC(CO)(COC(=O)c3ccc([N+](=O)[O-])cc3)OC2=O)cc1` (racemic; form 1) the figure was 0.213 µM; with `CCC(C(=O)OCC1(CO)C/C(=C/c2ccc(OC(F)(F)F)cc2)C(=O)O1)c1ccccc1` (racemic), 0.0827 µM; with `O=C1OC(CO)(COC(=O)c2ccc([N+](=O)[O-])cc2)C/C1=C/C1CCCCC1` (racemic), 0.426 µM. Compound `COc1ccc(/C=C2/CC(CO)(COC(=O)c3ccc(C)cc3)OC2=O)cc1` (racemic) gave a Ki of 0.181 µM.

Consider `CCCCC(/C=C1/CC(CO)(COC(=O)c2c(C)cc(C)cc2C)OC1=O)CC` (racemic), for which the Ki is 0.0661 µM.

In turn, `Cc1ccccc1C(=O)OCC1(CO)C/C(=C/c2ccccc2)C(=O)O1` (racemic) returned a Ki of 0.135 µM. In the case of `COc1ccc(C(=O)OCC2(CO)C/C(=C\c3ccc(N(C)C)cc3)C(=O)O2)cc1` (racemic; form 2) it was 0.89 µM; in that of `CC(C)c1cc(C(C)C)c(C(=O)OCC2(CO)C/C(=C/C3CCCCC3)C(=O)O2)c(C(C)C)c1` (racemic), 0.174 µM.
